Tests used:
Rattus norvegicus [1] = assay: Antihypertensive activity as percentage fall in systolic blood pressure in spontaneously hypertensive rats after a period of 1 hr for a dose of 50 mg/kg; type: functional, Artery
Procedure, shortened: (§1)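 Male Okamoto-Aoki SHR, trained, in groups of four matched for mean systolic pressure; one group per run received water vehicle. Oral dosing in water (0.1 mL per 10 g) on two consecutive mornings. After the day-2 dose, rats were restrained at 30.0 ± 1.0 °C. Systolic pressure was read by tail cuff (inflated to 300 mmHg, first pulse) at 1–4 h. % fall is versus the untreated control group, by 1-tail t test (p ≤ 0.05).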

Rattus norvegicus [2] = assay: Percentage fall in systolic blood pressure in spontaneously hypertensive rats after 2 hr following 50 mg/kg p.o.; type: functional, Artery; conditions: route oral; procedure, shortened: as §1
[3] = molecular target: T1, Adrenergic receptor alpha-2 (Rattus norvegicus, UniProt P22086+P19328+P22909); assay: Antagonistic potency of compound for Alpha-2 adrenergic receptor; type: functional
T1 sequence (P22086 whole entry): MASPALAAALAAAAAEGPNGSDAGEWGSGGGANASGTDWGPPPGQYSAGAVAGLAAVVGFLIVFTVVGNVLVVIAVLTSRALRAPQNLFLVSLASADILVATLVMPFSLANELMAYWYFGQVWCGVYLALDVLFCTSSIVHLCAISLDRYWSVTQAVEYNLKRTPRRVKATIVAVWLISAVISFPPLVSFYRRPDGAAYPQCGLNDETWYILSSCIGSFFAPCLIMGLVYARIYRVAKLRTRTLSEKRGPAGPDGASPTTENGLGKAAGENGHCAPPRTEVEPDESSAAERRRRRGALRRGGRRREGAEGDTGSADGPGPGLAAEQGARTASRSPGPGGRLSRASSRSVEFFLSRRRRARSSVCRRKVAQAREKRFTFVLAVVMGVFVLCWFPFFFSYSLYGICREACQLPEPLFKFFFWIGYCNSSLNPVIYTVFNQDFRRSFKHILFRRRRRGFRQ
T1 sequence (P19328 whole entry): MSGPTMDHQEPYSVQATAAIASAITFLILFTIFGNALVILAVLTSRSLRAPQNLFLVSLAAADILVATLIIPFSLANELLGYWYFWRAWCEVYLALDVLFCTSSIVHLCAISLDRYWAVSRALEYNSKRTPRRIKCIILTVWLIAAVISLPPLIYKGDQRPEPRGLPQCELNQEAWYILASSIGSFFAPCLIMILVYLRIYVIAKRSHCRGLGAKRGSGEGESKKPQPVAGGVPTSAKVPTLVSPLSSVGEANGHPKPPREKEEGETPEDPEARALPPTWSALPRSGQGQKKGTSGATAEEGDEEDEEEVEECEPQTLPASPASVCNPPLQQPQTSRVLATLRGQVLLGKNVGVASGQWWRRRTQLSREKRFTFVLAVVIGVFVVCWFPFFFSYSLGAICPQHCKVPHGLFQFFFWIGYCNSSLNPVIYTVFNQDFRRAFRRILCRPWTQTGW
T1 sequence (P22909 whole entry): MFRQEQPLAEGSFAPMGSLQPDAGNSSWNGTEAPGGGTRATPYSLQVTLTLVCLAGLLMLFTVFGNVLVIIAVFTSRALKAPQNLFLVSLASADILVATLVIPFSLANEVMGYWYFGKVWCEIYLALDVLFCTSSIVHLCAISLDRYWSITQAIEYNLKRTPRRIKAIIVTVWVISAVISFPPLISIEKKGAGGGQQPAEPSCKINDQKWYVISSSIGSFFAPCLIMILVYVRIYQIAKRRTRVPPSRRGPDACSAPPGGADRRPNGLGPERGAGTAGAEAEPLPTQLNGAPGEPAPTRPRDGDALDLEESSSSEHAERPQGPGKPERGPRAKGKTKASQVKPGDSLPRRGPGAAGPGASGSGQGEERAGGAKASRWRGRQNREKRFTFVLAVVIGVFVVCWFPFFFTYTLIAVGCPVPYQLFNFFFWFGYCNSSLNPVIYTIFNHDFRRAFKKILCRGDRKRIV

Canis familiaris [4] = assay: Percent inhibition of the pressor responses to 1 ug/kg iv Epinephrine in pentobarbital-anesthetized dogs for a dose of 1 mg/kg; type: functional; conditions: Canis lupus familiaris
Procedure, shortened: (§2)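 Pentobarbital-anesthetized dogs (35 mg/kg iv) with femoral arterial pressure recording. Epinephrine (1 μg/kg), norepinephrine (0.75 μg/kg) and phenylephrine (7.5 μg/kg) iv challenges were given about every 10 min before and after rising iv test doses, which were spaced 90 min apart. Value is % inhibition of the pressor response.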

Canis familiaris [5] = assay: Change in mean arterial pressure in anesthetized dogs for a dose of 0.1 mg/kg; type: functional, Canis lupus familiaris, Artery
Procedure, shortened: (§3)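 Dogs anesthetized with sodium pentobarbital (35 mg/kg iv), femoral artery cannulated for pressure, ECG-triggered heart rate, femoral vein for dosing. Rising iv doses were given 90 min apart, and each dose is the full dose, not cumulative. Value is the maximal mean arterial pressure change 10–15 min after each dose, two dogs per compound, ±3 mmHg. Saline served as control.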

Canis familiaris [6] = assay: Percent inhibition of the pressor responses to 7.5 ug/kg iv phenylephrine in pentobarbital-anesthetized dogs for a dose of 0.1 mg/kg; type: functional; conditions: Canis lupus familiaris; procedure, shortened: as §2
Canis familiaris [7] = assay: Percent inhibition of the pressor responses to 7.5 ug/kg iv phenylephrine in pentobarbital-anesthetized dogs for a dose of 1 mg/kg; type: functional; conditions: Canis lupus familiaris; procedure, shortened: as §2
[8] = Distribution coefficient between 1-Octanol and phosphate buffer at pH7.4; type: physicochemical; conditions: 1-octanol/phosphate buffer, pH 7.4
Procedure, shortened: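 Octanol/buffer distribution measured at pH 7.4 in phosphate with sodium chloride. Either HPLC (0.004 M) or shake flask.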

Canis familiaris [9] = assay: Change in mean arterial pressure in anesthetized dogs for a dose of 1 mg/kg; type: functional, Canis lupus familiaris, Artery; procedure, shortened: as §3
Rattus norvegicus [10] = assay: Antihypertensive activity as percentage fall in systolic blood pressure in spontaneously hypertensive rats after a period of 4 hr for a dose of 50 mg/kg po; type: functional, Artery; procedure, shortened: as §1
Rattus norvegicus [11] = assay: Percentage fall in systolic blood pressure in spontaneously hypertensive rats after 3 h following 50 mg/kg p.o.; type: functional, Artery; conditions: route oral; procedure, shortened: as §1

| SMILES | Decrease in blood pressure (Rattus norvegicus [1]) | Decrease in blood pressure (Rattus norvegicus [2]) | pA2 [3] | inhibition in vivo at 1 mg/kg (Canis familiaris [4]) | MAP (Canis familiaris [5]) | inhibition in vivo at 0.1 mg/kg (Canis familiaris [6]) | inhibition in vivo at 1 mg/kg (Canis familiaris [7]) | logD [8] | MAP (Canis familiaris [9]) | Decrease in blood pressure (Rattus norvegicus [10]) | Decrease in blood pressure (Rattus norvegicus [11]) |
| --- | --- | --- | --- | --- | --- | --- | --- | --- | --- | --- | --- |
| CN1CC2(CCN(CC(O)C3COc4ccccc4O3)CC2)OC1=O (configuration not stated) | 28% | 31% | 6.4 | > 100% | 4 mmHg | 0% | 44% | 1.43 | -13 mmHg | 16% | 14% |
| O=C1NCC2(CCN(CCc3c[nH]c4ccccc34)CC2)O1 | 16% | 10% | < 5 | > 100% | -2 mmHg | 17% | 84% | 1.45 | -11 mmHg | 8% | 7% |

Source: ChEMBL document CHEMBL1121744, “Synthesis and antihypertensive activity of a series of 8-substituted 1-oxa-3,8-diazaspiro[4.5]decan-2-ones” (J Med Chem, 1981)
